Results reported in PMC6487498 (Toxicology and applied pharmacology, 2018).

Legend:
[1] = test system: LPS-activated RAW264.7 macrophages; experiment: IL-6 release; type: cell-based, mouse; conditions: LPS 500 ng/ml, 48 h
[2] = test system: primary bone marrow macrophages; experiment: Osteoclast differentiation with TRAP staining; type: cell-based, mouse; conditions: for effect on osteoclast development, ligand alone: receptor-saturating concentration, without RID-B; for effect of co-incubation on anti-osteoclastogenic effect of RID-B: with RID-B 300 nM; for number of osteoclasts: N = 4
[3] = test system: LPS-activated RAW264.7 macrophages; experiment: Nitric oxide production; type: cell-based, mouse; conditions: for effect of co-incubation on NO reduction by RID-B: ligand 5 μM with RID-B 1 μM
[4] = test system: RAW264.7 mouse macrophage cells; experiment: Cell viability; type: cell-based; conditions: for effect of co-incubation on RID-B cytotoxicity: with RID-B 10 μM, LPS 500 ng/ml
[5] = test system: LPS-activated RAW264.7 macrophages; experiment: TNF-α release; type: cell-based, mouse; conditions: LPS 500 ng/ml, 48 h; for effect of co-incubation with RID-B on TNF-α levels: ligand with RID-B
human CB2 receptors [6] = target: T1, human CB2 receptors (Homo sapiens, UniProt P34972); experiment: [35S]GTPγS binding; type: biochemical
T1 sequence (P34972 whole entry): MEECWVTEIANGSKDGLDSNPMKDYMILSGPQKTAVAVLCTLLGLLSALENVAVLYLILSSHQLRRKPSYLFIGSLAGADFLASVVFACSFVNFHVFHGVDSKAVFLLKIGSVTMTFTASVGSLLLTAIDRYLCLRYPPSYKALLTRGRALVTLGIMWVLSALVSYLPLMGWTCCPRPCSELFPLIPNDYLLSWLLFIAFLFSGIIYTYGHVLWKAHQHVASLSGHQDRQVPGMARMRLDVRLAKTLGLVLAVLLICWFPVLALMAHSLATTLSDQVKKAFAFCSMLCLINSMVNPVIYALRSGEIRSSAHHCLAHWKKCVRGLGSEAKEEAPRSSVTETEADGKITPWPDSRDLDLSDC

human CB2 receptors [7] = target: T1, human CB2 receptors; experiment: Competition receptor binding vs [3H]CP-55,940, CHO-hCB2 membranes
human CB1 receptors = human CB1 receptors (Homo sapiens, UniProt P21554); experiment: Competition receptor binding vs [3H]CP-55,940, CHO-hCB1 membranes; conditions: RID-B 1 μM; radioligand 0.2 nM; initial binding screen, data not shown
human CB1 receptors, sequence (P21554 whole entry): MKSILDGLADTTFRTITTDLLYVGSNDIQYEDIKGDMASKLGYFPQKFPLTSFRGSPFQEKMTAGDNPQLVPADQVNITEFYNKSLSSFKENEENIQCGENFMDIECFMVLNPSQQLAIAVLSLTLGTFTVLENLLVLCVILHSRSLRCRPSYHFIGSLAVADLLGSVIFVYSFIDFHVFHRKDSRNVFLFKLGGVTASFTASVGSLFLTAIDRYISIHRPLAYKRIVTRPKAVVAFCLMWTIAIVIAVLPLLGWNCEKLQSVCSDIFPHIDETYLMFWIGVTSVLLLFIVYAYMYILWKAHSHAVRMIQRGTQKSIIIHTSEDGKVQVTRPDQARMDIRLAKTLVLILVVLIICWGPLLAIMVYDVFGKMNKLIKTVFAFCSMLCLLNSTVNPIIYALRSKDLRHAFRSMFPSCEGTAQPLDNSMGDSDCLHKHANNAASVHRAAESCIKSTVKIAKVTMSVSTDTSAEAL

[8] = test system: CHO cells devoid of CB2 receptors; experiment: G-protein activity in CHO cells devoid of CB2 receptors; type: biochemical, Chinese hamster; conditions: data not shown
[9] = test system: LPS-activated RAW264.7 macrophages; experiment: IL-1α release; type: cell-based, mouse; conditions: RID-B 1 μM; LPS 500 ng/ml, 48 h
Summary of the method: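 RAW264.7 mouse macrophages pre-incubated 1 h with test compound, then stimulated with LPS 500 ng/ml for 48 h. Media collected and stored at −20 °C. Mouse IL-1α measured by ELISA kit per manufacturer's instructions.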

human CB2 receptors [10] = target: T1, human CB2 receptors; experiment: Forskolin-stimulated adenylyl cyclase activity in CHO-hCB2 cells; type: cell-based
[11] = test system: CHO cells not expressing cannabinoid receptors; experiment: Intracellular cAMP in CHO cells not expressing cannabinoid receptors; type: cell-based, Chinese hamster; conditions: data not shown

Cc1c(C(=O)NN2CCOCC2)nn(-c2ccc(Cl)cc2Cl)c1-c1ccc(I)cc1 [AM-281]
IL-6 level, ligand alone ([1]; without RID-B, N = 4): 1040 ± 119.4 pg/mL
effect on osteoclast development, ligand alone [2]: significantly reduce osteoclast development
effect of co-incubation on anti-osteoclastogenic effect of RID-B [2]: little consequence on the effects of RID-B
effect of co-incubation on NO reduction by RID-B ([3]; LPS 500 ng/ml, 48 h): did not alter NO levels compared to RID-B administered alone
effect of co-incubation on RID-B cytotoxicity [4]: attenuated
TNF-α level, ligand alone ([5]; without RID-B, N = 4): 21.3 ± 0.21 ng/mL
effect of co-incubation with RID-B on TNF-α levels [5]: significantly increases TNF-α levels

COc1ccc(C(=O)c2c(C)n(CCN3CCOCC3)c3cc(I)ccc23)cc1 [AM-630]
number of osteoclasts ([2]; AM-630 alone (1 μM in Fig. 7), vehicle 339.1 ± 15.6): 168.1 ± 15.4 osteoclasts per well
effect of co-incubation on NO reduction by RID-B ([3]; LPS 500 ng/ml, 48 h): did not alter NO levels compared to RID-B administered alone
effect of co-incubation with RID-B on TNF-α levels [5]: significantly increases TNF-α levels

CCCCCCC(C)(C)c1ccc(C2CC(O)CCC2CCCO)c(O)c1 (stereo not drawn) [CP-55,940, 5-(1,1-dimethylheptyl)-2-[5-hydroxy-2-(3-hydroxypropyl)cyclohexyl]phenol]
Emax (human CB2 receptors [6]; read-out: G-protein activation Emax): 25.4 ± 3%
effect on osteoclast development, ligand alone [2]: marginally reduced osteoclast formation
effect of co-incubation on anti-osteoclastogenic effect of RID-B [2]: significantly attenuated the anti-osteoclastogenic effects produced by RID-B
effect of co-incubation on RID-B cytotoxicity [4]: attenuated
effect of co-incubation with RID-B on TNF-α levels [5]: have no effect

CCCn1c(C)c(C(=O)c2cccc3ccccc23)c2ccccc21 [JWH-015]
effect on osteoclast development, ligand alone [2]: significantly reduce osteoclast development
effect of co-incubation on anti-osteoclastogenic effect of RID-B [2]: little consequence on the effects of RID-B
effect of co-incubation with RID-B on TNF-α levels [5]: have no effect

CCC(=C(c1ccc(OCCN2CCCC2)cc1)c1ccc(OCCN2CCCC2)cc1)c1ccccc1 [RID-B, ridaifen-B]
G-protein activation Imax (decrease below basal levels) (human CB2 receptors [6]; inverse agonism, N = 3): −31.2 ± 0.37%
reduction of LPS-induced IL-6 increase ([1]; RID-B 1 μM): 45%
IL-6 level ([1]; RID-B 1 μM, N = 4): 349.9 ± 34.9 pg/mL
displacement of [3H]-CP-55,940 from human CB2 receptors (human CB2 receptors [7]; RID-B 1 μM, radioligand 0.2 nM, initial binding screen, data not shown): > 50%
selectivity (affinity) for CB2 over CB1 receptors (human CB2 receptors [7]; ratio of Ki values): 17 fold
number of osteoclasts ([2]; RID-B 300 nM alone, vehicle 339.1 ± 15.6): 174.4 ± 19.2 osteoclasts per well
number of osteoclasts ([2]; RID-B 300 nM co-incubated with AM-630): 94.6 ± 15.6 osteoclasts per well
maximal decrease in the number of osteoclasts ([2]; RID-B 300 nM, M-CSF and RANKL, 4 days, drugs on days 2 and 3): 48.6%
displacement of [3H]-CP-55,940 from human CB1 receptors (human CB1 receptors): > 50%
effect on EC50 values of LPS for NO production ([3]; RID-B 300 nM, 500 nM, 1 μM): did not alter the EC50 values of LPS
reduction of NO production vs cells treated only with LPS ([3]; RID-B 1 μM alone, LPS 500 ng/ml, 48 h, N = 10): 30.1 ± 5.1%
NO reduction ([3]; RID-B 1 μM co-incubated with CP-55,940 2 μM, LPS 500 ng/ml, 48 h, N = 10): 9.3 ± 4.6%
NO levels reduced to ([3]; RID-B 1 μM co-incubated with JWH-015 5 μM, LPS 500 ng/ml, 48 h, N = 4): 51.1 ± 6.4%
Emax of LPS-induced NO production ([3]; co-incubation with RID-B 300 nM, 48 h, N = 3): 19.4 ± 3.8 µM
Emax of LPS-induced NO production ([3]; co-incubation with RID-B 500 nM, 48 h, N = 3): 22.0 ± 9.9 µM
Emax of LPS-induced NO production ([3]; co-incubation with RID-B 1 μM, 48 h, N = 4): 18.2 ± 4.7 µM
decrease of cell viability ([4]; RID-B 10 μM alone, 4 h exposure to LPS, N = 4): 34.0 ± 5.4%
effect on cell viability ([4]; RID-B 1 or 3 μM, forty-eight hour exposure to LPS 500 ng/ml): no effect on cell viability
effect on G-protein activity [8]: no effect on G-protein activity
IL-1α level [9]: 73.1 ± 4.7 pg/mL
reduction of IL-1α level [9]: 52.3%
Imax, increase of adenylyl cyclase activity (elevated cAMP levels) (human CB2 receptors [10]; 10 μM forskolin, inverse agonism, N = 3): 398 ± 30%
decrease in the potency of WIN-55,212-2 to inhibit adenylyl cyclase activity (human CB2 receptors [10]; RID-B 3 μM co-incubation, efficacy unchanged, parallel rightward shift): 11.2 fold
Kb (human CB2 receptors [10]; read-out: antagonist dissociation constant (Kb), RID-B 3 μM against WIN-55,212-2, N = 3): 294 nM
effect on TNF-α levels ([5]; RID-B 1 μM): slight but non-significant increase in TNF-α levels
effect on intracellular cAMP levels [11]: does not alter intracellular cAMP levels

SR-144528 [reference compound]
effect of co-incubation on NO reduction by RID-B ([3]; LPS 500 ng/ml, 48 h): did not alter NO levels compared to RID-B administered alone
